The values that follow come from ChEMBL document CHEMBL3352149, “Promiscuity and selectivity in covalent enzyme inhibition: a systematic study of electrophilic fragments” (J Med Chem, 2014).

For assay [1], the system named is Escherichia coli. In words: Inhibition of wild-type Escherichia coli MurF compound preincubated for 10 mins before substrate addition at 25 uM measured after 15 mins by LC-MS method. An outline of the steps: (§1)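 E. coli wild-type enzyme (4 nM) was preincubated with 25 μM compound for 10 min at 37 °C. Enzymatically generated nucleotide-sugar substrate (~200 μM) plus ATP (~200 μM), or NADPH 200 μM for MurB, was added for 10 min. Reactions were started with amino-acid cosubstrate (MurC–F) or EP-UNAG (MurB), run 15 min at 37 °C, and quenched with formic acid. Product was measured by negative-ESI LC-MS EIC peak area. MgCl2: MurC 10, MurD/E 2, MurF 5 mM; MurB had 5 mM KCl. All in 50 mM NH4HCO3, 0.07% BSA, 1% DMSO; triplicate.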

Assay [2] concerns Escherichia coli. In words: Inhibition of wild-type Escherichia coli MurE compound preincubated for 10 mins before substrate addition at 25 uM measured after 15 mins by LC-MS method. The method, boiled down:
as §1

Assay [3] is described as follows: GSH reactivity of the compound assessed as adducts formation by RP-HPLC analysis. The method, boiled down:
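Fresh aqueous glutathione (10 mM solution) was added to 50 mM Tris-maleate buffer, pH 7.5. The reaction was started with compound from 10 mM DMSO stock (final 250 μM). Mixtures were followed by reversed-phase HPLC on an ODS column with a gradient to 100% B; rate constants are given in l·mol⁻¹·s⁻¹.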

The test system of assay [4] is Escherichia coli. In words: Inhibition of Escherichia coli MetAP at 25 uM after 20 mins by HPLC analysis. An outline of the steps: (§2)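 Endpoint assay. Enzyme (50 nM) was preincubated with 25 μM compound for 20 min at 37 °C in 50 mM Tris pH 7.5, 100 mM NaCl, 100 μM CoCl2, 0.075% BSA. MGMM substrate (400 μM) was then added for 15 min (human MetAP-1) or 20 min (E. coli MetAP). Reactions were stopped with TFA. GMM product was quantified by RP-HPLC, UV 214 nm. Triplicate.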

Assay [5] has as its system Escherichia coli. In words: Inhibition of wild-type Escherichia coli MurA compound preincubated for 10 mins before substrate addition at 25 uM measured after 15 mins by LC-MS method.
The test system of assay [6] is Escherichia coli. In words: Inhibition of wild-type Escherichia coli MurC compound preincubated for 10 mins before substrate addition at 25 uM measured after 15 mins by LC-MS method. An outline of the steps:
as §1

The subject of assay [7] is Escherichia coli. In words: Inhibition of wild-type Escherichia coli MurD compound preincubated for 10 mins before substrate addition at 25 uM measured after 15 mins by LC-MS method. An outline of the steps: as §1
Assay [8] addresses Methionine aminopeptidase 1 (Homo sapiens) (UniProt P53582). In words: Inhibition of human MetAP at 25 uM after 20 mins by HPLC analysis. The method, boiled down: as §2
Assay [9] deals with Genome polyprotein (West Nile virus) (UniProt P06935). In words: Inhibition of West Nile virus NS2B-NS3 protease at 50 uM.
The target in a further assay is Prothrombin (Bos taurus) (UniProt P00735). In words: Inhibition of Bovine thrombin using Boc-Val-Pro-Arg-AMC as substrate compound preincubated at 25 uM for 15 mins by fluorescence assay. An outline of the steps: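 Bovine thrombin (final 10 nM) was preincubated 15 min with 25 μM compound in 50 mM Tris-HCl pH 7.5, 150 mM NaCl, 0.05% Tween 20. The reaction was started with Boc-Val-Pro-Arg-AMC (50 μM final). Fluorescence (ex 355/em 460 nm) was monitored continuously for 10 min; activity taken as slope (RFU/s). Triplicate.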

In assay [10] the target is Genome polyprotein (dengue virus type 2) (UniProt P12823). In words: Inhibition of Dengue virus serotype 2 NS2B-NS3 protease at 50 uM.
The subject of assay [11] is Escherichia coli. In words: Inhibition of wild-type Escherichia coli MurB compound preincubated for 10 mins before substrate addition at 25 uM measured after 15 mins by LC-MS method. The method, boiled down: as §1

Sequence of Genome polyprotein (West Nile virus) (P06935 whole entry): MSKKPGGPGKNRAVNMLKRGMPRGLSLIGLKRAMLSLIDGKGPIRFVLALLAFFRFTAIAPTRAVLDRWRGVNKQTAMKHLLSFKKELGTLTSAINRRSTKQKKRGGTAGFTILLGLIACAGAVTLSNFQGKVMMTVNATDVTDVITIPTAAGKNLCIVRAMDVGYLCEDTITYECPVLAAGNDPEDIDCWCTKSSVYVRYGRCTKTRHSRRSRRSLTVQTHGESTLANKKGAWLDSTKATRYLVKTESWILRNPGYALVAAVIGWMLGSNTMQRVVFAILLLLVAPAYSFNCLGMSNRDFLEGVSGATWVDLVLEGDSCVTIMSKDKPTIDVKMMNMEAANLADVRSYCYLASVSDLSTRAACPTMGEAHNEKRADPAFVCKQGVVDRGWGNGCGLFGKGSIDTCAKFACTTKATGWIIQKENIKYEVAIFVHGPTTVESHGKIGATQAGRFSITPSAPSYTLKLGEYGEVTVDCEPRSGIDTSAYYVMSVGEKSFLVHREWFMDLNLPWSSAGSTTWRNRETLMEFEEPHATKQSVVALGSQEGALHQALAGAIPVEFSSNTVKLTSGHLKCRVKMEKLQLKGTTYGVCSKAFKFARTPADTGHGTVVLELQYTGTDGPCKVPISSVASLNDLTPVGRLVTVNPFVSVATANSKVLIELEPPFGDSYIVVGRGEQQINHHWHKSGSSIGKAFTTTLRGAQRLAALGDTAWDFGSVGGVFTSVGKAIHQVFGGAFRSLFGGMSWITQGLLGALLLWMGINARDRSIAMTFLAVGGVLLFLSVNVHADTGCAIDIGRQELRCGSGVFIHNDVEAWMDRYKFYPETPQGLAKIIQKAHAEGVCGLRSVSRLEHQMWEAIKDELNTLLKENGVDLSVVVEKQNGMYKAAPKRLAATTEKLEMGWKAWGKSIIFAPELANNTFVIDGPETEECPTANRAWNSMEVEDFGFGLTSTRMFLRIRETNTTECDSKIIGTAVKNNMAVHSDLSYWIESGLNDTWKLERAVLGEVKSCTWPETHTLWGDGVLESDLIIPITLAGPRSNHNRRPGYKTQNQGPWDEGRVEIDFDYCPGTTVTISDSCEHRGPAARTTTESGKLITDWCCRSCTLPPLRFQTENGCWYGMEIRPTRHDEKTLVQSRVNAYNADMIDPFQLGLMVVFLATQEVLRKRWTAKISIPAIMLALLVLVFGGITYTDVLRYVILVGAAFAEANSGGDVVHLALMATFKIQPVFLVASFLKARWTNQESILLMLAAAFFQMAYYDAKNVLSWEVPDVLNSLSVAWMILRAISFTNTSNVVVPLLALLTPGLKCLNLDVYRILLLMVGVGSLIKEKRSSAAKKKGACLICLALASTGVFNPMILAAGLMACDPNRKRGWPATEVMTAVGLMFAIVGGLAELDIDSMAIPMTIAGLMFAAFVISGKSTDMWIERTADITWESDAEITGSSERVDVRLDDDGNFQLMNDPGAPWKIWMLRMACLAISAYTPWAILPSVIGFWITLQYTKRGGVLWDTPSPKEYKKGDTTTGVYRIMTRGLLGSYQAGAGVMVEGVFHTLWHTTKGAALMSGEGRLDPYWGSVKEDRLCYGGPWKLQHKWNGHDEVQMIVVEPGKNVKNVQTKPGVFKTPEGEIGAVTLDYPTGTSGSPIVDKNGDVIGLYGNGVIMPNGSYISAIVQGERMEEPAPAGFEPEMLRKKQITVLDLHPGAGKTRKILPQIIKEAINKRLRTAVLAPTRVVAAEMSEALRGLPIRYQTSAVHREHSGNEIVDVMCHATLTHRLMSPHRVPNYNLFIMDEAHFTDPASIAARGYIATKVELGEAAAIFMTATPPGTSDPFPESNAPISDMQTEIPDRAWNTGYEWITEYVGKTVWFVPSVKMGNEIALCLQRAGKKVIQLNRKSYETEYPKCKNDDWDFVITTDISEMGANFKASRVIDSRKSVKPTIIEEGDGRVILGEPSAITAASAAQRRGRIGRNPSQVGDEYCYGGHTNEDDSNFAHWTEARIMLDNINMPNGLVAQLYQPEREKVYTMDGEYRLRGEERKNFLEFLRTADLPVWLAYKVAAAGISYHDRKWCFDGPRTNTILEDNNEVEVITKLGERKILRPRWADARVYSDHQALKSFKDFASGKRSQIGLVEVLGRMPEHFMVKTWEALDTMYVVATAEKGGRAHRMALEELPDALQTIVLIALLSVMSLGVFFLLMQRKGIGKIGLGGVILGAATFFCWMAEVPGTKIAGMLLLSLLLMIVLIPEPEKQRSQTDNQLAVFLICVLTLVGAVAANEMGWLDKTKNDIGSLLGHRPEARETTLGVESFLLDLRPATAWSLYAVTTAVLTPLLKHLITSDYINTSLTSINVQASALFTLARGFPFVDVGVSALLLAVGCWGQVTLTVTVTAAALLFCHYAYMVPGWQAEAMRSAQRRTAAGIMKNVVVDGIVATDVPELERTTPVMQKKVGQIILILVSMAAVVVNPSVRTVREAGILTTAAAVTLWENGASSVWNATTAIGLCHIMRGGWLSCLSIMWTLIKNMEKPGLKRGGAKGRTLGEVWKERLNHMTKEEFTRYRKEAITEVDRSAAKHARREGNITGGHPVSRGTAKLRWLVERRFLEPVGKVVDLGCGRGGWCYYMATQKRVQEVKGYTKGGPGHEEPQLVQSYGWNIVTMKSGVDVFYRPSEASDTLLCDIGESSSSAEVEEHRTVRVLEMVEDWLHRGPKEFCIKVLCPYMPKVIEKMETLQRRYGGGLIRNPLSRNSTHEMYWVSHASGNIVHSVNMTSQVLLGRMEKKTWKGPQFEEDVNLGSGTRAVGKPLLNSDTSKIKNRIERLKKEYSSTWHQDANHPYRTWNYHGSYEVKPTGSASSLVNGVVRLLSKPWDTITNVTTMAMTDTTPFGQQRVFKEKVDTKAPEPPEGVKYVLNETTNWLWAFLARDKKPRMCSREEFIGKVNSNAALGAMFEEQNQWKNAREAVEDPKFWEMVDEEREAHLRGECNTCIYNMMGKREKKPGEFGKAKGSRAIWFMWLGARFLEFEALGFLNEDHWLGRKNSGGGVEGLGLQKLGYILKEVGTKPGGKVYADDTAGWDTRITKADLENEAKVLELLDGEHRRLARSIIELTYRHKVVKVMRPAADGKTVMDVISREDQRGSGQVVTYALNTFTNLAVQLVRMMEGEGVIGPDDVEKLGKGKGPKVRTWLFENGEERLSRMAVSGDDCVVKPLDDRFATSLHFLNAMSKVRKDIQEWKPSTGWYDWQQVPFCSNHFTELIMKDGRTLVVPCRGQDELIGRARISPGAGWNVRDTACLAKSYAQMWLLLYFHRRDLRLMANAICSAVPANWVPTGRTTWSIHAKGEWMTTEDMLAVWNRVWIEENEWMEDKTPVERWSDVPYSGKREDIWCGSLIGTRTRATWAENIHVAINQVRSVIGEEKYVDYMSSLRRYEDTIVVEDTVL

For `N#CCC(=O)NCc1ccccc1`, the inhibition in the assay with Escherichia coli [1], with Escherichia coli [2], in the assay on Escherichia coli [4], in the assay with Escherichia coli [5], in the assay with Escherichia coli [6] and with Escherichia coli [7] was less than 15% throughout. Moreover, the inhibition in assay [8] was less than 15%; in assay [9] it was 18%; against Prothrombin (Bos taurus), less than 15%; in assay [10] it was less than 15%; in the assay on Escherichia coli [11], less than 15%. The Activity in [3] was less than 0.1 L/mol/s.

Consider `CCCCC(NC(=O)CC#N)C(=O)OC` (stereo not given), for which the inhibition in the assay on Escherichia coli [1], in the assay on Escherichia coli [2], in the assay on Escherichia coli [4], in the assay with Escherichia coli [5], with Escherichia coli [6] and in the assay on Escherichia coli [7] was less than 15% in each case. The inhibition is less than 15% in assay [8]; 18% in assay [9]; less than 15% at Prothrombin (Bos taurus); less than 15% in assay [10]; less than 15% in the assay with Escherichia coli [11]. The Activity in [3] was less than 0.1 L/mol/s.

As to `C=CCNc1ccc(C)cc1`, the inhibition is 15% with Escherichia coli [1]; less than 15% with Escherichia coli [2]; less than 15% with Escherichia coli [4]; less than 15% in the assay with Escherichia coli [5]; less than 15% in the assay with Escherichia coli [6]; less than 15% with Escherichia coli [7]. Further, the inhibition (in assay [8]; in assay [9]; at Prothrombin (Bos taurus); in assay [10]; with Escherichia coli [11]) was less than 15% throughout. In addition, the Activity in [3] is less than 0.1 L/mol/s.

In the case of `O=C(CCl)Nc1ccc(F)cc1`, the inhibition with Escherichia coli [1], with Escherichia coli [2], in the assay with Escherichia coli [4], with Escherichia coli [5], with Escherichia coli [6] and in the assay on Escherichia coli [7] was less than 15% each time. Also, the inhibition (in assay [8]; in assay [9]; against Prothrombin (Bos taurus); in assay [10]; in the assay on Escherichia coli [11]) was less than 15% in each case. Also, the Activity in assay [3] is less than 0.1 L/mol/s.

On to `CNC(=O)C[S+](C)C`, for which the inhibition in the assay with Escherichia coli [1] was less than 15%; with Escherichia coli [2], 20%; in the assay with Escherichia coli [4], less than 15%; in the assay with Escherichia coli [5], less than 15%; in the assay with Escherichia coli [6] it was 14%; in the assay on Escherichia coli [7], less than 15%. For the same compound, the inhibition (in [8]; in assay [9]; at Prothrombin (Bos taurus); in [10]; in the assay on Escherichia coli [11]) was less than 15% each time.

For `N#CCC(=O)Nc1ccc(F)cc1`, the inhibition with Escherichia coli [1], in the assay on Escherichia coli [2], with Escherichia coli [4], in the assay on Escherichia coli [5], with Escherichia coli [6] and in the assay with Escherichia coli [7] was less than 15% each time. Besides, the inhibition (in assay [8]; in assay [9]; on Prothrombin (Bos taurus); in assay [10]; in the assay on Escherichia coli [11]) was less than 15% throughout. Also, the Activity in assay [3] is less than 0.1 L/mol/s.

As to `C=CCNC(CCCC)C(=O)OC` (stereo not given), the inhibition with Escherichia coli [1], with Escherichia coli [2], in the assay with Escherichia coli [4], with Escherichia coli [5], in the assay with Escherichia coli [6] and in the assay with Escherichia coli [7] was less than 15% throughout. Besides, the inhibition (in assay [8]; in [9]; at Prothrombin (Bos taurus); in [10]; in the assay with Escherichia coli [11]) was less than 15% in each case. Moreover, in assay [3], the Activity is less than 0.1 L/mol/s.

Consider `Cc1ccc(NC(=O)n2ccnc2)cc1`, for which the inhibition with Escherichia coli [1], in the assay with Escherichia coli [2], with Escherichia coli [4], in the assay with Escherichia coli [5], in the assay with Escherichia coli [6] and in the assay with Escherichia coli [7] was less than 15% each time. The inhibition (in assay [8]; in assay [9]; against Prothrombin (Bos taurus); in [10]; in the assay on Escherichia coli [11]) was less than 15% throughout. In addition, the Activity in assay [3] was less than 0.1 L/mol/s.

`C=CCNC`: the inhibition with Escherichia coli [1], in the assay on Escherichia coli [2], in the assay with Escherichia coli [4], with Escherichia coli [5], in the assay on Escherichia coli [6] and in the assay on Escherichia coli [7] was less than 15% throughout. For the same compound, the inhibition (in [8]; in assay [9]; against Prothrombin (Bos taurus); in assay [10]; in the assay with Escherichia coli [11]) was less than 15% in each case. In addition, the Activity in assay [3] is less than 0.1 L/mol/s.

As to `O=C(CCl)NCc1ccccc1`, the inhibition in the assay with Escherichia coli [1], in the assay on Escherichia coli [2], with Escherichia coli [4], in the assay on Escherichia coli [5], in the assay on Escherichia coli [6] and in the assay on Escherichia coli [7] was less than 15% in each case. Moreover, the inhibition (in assay [8]; in assay [9]; at Prothrombin (Bos taurus); in [10]; in the assay on Escherichia coli [11]) was less than 15% throughout. In addition, the Activity in [3] was less than 0.1 L/mol/s.

In the case of `C=CCNc1ccc([N+](=O)[O-])cc1`, the inhibition in the assay with Escherichia coli [1], in the assay with Escherichia coli [2], in the assay with Escherichia coli [4], with Escherichia coli [5], with Escherichia coli [6] and with Escherichia coli [7] was less than 15% each time. In addition, the inhibition is less than 15% in assay [8]; less than 15% in assay [9]; less than 15% at Prothrombin (Bos taurus); less than 15% in [10]; 20% with Escherichia coli [11]. Moreover, the Activity in assay [3] is less than 0.1 L/mol/s.

With `C[S+](C)CC(=O)Nc1ccc(F)cc1`, the inhibition in the assay on Escherichia coli [1] is less than 15%; with Escherichia coli [2], 15%; in the assay on Escherichia coli [4], less than 15%; with Escherichia coli [5] it was less than 15%; in the assay on Escherichia coli [6], less than 15%; in the assay with Escherichia coli [7], less than 15%. In addition, the inhibition (in assay [8]; in assay [9]; on Prothrombin (Bos taurus); in assay [10]; in the assay on Escherichia coli [11]) was less than 15% throughout.

Turning to `C[S+](C)CC(=O)NC1CCCC1`, the inhibition with Escherichia coli [1] is less than 15%; in the assay on Escherichia coli [2] it was 17%; in the assay with Escherichia coli [4], less than 15%; with Escherichia coli [5] it was less than 15%; with Escherichia coli [6] it was less than 15%; with Escherichia coli [7] it was less than 15%. Also, the inhibition (in assay [8]; in assay [9]; on Prothrombin (Bos taurus); in [10]; in the assay with Escherichia coli [11]) was less than 15% in each case.

As to `C[S+](C)CC(=O)NCCc1ccccc1`, the inhibition in the assay on Escherichia coli [1], with Escherichia coli [2], in the assay on Escherichia coli [4], with Escherichia coli [5], in the assay on Escherichia coli [6] and in the assay on Escherichia coli [7] was less than 15% throughout. In addition, the inhibition (in [8]; in assay [9]; at Prothrombin (Bos taurus); in assay [10]; in the assay on Escherichia coli [11]) was less than 15% each time.

In the case of `C[S+](C)CC(=O)NCc1ccccc1`, the inhibition in the assay with Escherichia coli [1], in the assay with Escherichia coli [2], in the assay with Escherichia coli [4], with Escherichia coli [5], with Escherichia coli [6] and with Escherichia coli [7] was less than 15% each time. Moreover, the inhibition (in assay [8]; in assay [9]; at Prothrombin (Bos taurus); in assay [10]; in the assay on Escherichia coli [11]) was less than 15% throughout.

One may read the inhibition as the change of the read-out against control, counted positive when it falls. A lower inhibition goes with a response near the control.
